The values that follow come from ChEMBL document CHEMBL5653631, “A Potent and Selective ULK1 Inhibitor Suppresses Autophagy and Sensitizes Cancer Cells to Nutrient Stress” (iScience, 2018).

For test [1], the target named is Proto-oncogene tyrosine-protein kinase ROS (Homo sapiens) (UniProt P08922). In words: Inhibition of human recombinant ROS at 40 nM related to control ULK1.
In test [2] the target is T1, Serine/threonine-protein kinase A-Raf (Homo sapiens) (UniProt P10398).
T1 sequence (whole entry): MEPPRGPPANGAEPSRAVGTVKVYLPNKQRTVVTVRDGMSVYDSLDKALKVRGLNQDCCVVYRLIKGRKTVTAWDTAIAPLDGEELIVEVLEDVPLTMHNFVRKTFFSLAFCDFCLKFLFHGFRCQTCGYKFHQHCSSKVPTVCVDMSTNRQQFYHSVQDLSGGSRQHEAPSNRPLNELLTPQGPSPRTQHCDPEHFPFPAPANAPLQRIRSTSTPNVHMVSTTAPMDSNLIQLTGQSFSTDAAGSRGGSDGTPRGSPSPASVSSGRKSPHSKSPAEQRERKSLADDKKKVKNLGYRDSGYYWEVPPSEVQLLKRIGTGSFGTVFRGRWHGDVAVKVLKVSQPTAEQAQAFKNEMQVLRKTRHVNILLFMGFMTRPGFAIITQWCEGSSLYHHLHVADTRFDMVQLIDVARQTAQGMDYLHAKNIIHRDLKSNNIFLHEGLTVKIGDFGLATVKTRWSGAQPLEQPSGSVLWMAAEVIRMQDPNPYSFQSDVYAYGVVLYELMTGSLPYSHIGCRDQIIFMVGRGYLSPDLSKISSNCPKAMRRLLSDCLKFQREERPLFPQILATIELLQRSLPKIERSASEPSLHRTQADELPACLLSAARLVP
Nature of the test: Inhibition of human recombinant ARAF at 500 nM in presence of ATP by radiometric assay relative to control. The method in brief:
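Panel of 327 recombinant human kinases, each assayed in vitro by radiometric activity assay in duplicate at a single inhibitor concentration per compound, chosen with reference to its ULK1 inhibition. Activity remaining was expressed as percent of vehicle control, and percent inhibition was calculated as 100 minus percent activity remaining.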

What is called inhibition is the share of the control response that was lost under treatment.

Each structure is given as a SMILES string.

Sequence of Proto-oncogene tyrosine-protein kinase ROS (Homo sapiens) (P08922 whole entry): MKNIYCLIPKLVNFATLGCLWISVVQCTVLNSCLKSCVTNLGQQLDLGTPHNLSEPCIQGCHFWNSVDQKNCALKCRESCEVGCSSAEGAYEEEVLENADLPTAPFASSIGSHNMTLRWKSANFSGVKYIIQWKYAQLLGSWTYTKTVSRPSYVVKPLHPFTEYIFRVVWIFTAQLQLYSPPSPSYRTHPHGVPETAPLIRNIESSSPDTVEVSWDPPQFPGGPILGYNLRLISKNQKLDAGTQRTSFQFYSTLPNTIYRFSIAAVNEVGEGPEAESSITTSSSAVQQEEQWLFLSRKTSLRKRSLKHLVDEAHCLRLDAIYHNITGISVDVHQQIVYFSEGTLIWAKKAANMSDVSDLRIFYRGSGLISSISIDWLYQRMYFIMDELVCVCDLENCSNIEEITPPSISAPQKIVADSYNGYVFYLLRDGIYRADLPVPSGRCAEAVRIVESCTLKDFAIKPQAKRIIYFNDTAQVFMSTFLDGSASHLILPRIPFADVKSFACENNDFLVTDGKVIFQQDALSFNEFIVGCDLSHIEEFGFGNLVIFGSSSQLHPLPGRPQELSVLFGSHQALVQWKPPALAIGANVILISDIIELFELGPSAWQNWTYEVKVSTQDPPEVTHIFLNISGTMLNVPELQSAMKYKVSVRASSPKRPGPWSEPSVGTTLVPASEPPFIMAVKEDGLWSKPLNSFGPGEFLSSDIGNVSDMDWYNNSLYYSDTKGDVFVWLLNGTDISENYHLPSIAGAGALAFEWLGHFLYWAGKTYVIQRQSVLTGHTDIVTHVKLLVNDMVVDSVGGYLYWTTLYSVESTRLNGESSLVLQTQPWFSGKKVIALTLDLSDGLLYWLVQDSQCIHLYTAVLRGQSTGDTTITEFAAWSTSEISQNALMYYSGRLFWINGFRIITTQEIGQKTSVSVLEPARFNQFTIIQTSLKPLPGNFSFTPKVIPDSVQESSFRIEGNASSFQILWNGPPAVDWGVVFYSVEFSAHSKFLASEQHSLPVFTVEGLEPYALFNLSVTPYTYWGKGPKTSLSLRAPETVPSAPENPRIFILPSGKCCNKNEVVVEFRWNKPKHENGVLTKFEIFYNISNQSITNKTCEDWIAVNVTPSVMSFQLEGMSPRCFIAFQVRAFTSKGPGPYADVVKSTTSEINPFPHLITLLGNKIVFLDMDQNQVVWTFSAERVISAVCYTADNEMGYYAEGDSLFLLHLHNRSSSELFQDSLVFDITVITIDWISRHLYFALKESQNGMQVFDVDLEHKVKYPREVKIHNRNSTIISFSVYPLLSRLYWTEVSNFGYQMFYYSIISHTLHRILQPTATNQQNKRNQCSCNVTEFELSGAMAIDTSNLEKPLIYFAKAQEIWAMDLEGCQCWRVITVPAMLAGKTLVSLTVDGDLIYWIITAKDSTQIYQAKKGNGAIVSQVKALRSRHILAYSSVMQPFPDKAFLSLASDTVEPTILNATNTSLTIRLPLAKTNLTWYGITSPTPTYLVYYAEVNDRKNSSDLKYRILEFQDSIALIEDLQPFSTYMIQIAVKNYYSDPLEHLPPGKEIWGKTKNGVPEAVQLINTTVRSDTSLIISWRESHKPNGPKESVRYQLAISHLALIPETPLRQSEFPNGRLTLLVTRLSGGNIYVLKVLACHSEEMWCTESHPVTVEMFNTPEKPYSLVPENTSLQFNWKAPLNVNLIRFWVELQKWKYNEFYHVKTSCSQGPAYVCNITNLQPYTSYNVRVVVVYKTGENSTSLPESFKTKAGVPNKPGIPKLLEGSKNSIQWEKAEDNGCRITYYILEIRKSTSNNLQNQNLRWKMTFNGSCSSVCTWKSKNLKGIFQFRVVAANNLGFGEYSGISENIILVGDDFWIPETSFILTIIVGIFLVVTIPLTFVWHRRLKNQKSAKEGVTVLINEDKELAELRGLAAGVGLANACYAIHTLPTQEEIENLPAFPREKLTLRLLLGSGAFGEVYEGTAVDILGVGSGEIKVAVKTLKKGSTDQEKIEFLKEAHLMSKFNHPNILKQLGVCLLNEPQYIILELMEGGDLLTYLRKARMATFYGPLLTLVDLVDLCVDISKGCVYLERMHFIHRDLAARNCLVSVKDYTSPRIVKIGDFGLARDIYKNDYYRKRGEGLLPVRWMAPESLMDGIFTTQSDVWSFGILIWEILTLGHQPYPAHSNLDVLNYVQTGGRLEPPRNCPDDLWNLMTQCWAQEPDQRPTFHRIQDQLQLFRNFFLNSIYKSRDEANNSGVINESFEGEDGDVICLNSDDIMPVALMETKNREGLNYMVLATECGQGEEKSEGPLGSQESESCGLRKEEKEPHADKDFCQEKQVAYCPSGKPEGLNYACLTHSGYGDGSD

Regarding `O=C(N[C@@H](C1CC1)C(F)(F)F)c1cc(-c2cnn3cc(-c4ccc(F)cc4)cnc23)cs1`, the fold change (FC) in test [1] came to 0.

Turning to `CNC(=O)c1ccccc1Oc1nc(Nc2cc(OC)c(OC)c(OC)c2)ncc1Br`, in test [2], the inhibition was 0%.
